Assay results: ChEMBL document CHEMBL4004799, “Octaminomycins A and B, Cyclic Octadepsipeptides Active against Plasmodium falciparum” (J Nat Prod, 2017)
The source made the active and inactive calls. No cut-off for these calls is given here. Where a SMILES comes first, the peptide text is derived from it. Bridges are numbered along the chain shown (N, C = ends). [ ]: non-standard residue; d: D form. The star is where a group is joined. NMeY = CN[C@@H](Cc1ccc(O)cc1)C(=O)O; Propionyl = CCC(=O)*

Assays:
Plasmodium falciparum [1] = test: Antimalarial activity against chloroquine-resistant Plasmodium falciparum K1; format: functional
How it was run: (§1)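 P. falciparum strains maintained at 37 °C under 5.0% CO2 in human erythrocytes (3% hematocrit), RPMI1640 with 10% human plasma; assay run per an earlier published method; IC50 in μM.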

Candida albicans = test: Antimicrobial activity against Candida albicans JCM1542 up to 30 uM after 24 hrs by broth microdilution assay; format: functional
HL-60 = test: Cytotoxicity against human HL60 cells after 48 hrs by WST-8 assay; format: cell-based; conditions: HL-60, 48 h
How it was run: (§2)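 Cells were seeded in 96-well plates and exposed to compounds for 48 h. HL-60 cells were grown at 37 °C in RPMI-1640 with 10% FBS. tsFT210 cells, a mouse FM3A cdc2 temperature-sensitive mutant, were grown at 32 °C in RPMI-1640 with 5% calf serum. WST-8 was added at 1/10 volume for 1 h, and growth was read as absorbance at 450 nm.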

NRK = test: Cytotoxicity against rat NRK cells infected with temperature-sensitive mutant of Rous sarcoma virus after 48 hrs by WST-8 assay; format: cell-based
How it was run: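 Rat kidney cells infected with ts25 (T-class Rous sarcoma virus Prague mutant) grown at permissive 32 °C in MEM + 10% calf serum; […] cells/well seeded, compounds applied 48 h; WST-8 (1/10 volume) added for 1 h, growth read as absorbance at 450 nm.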

Plasmodium falciparum [2] = test: Antimalarial activity against chloroquine-sensitive Plasmodium falciparum 3D7; format: functional; how it was run: as §1
Pyricularia oryzae = test: Antimicrobial activity against Pyricularia oryzae kita-1 up to 30 uM after 48 hrs by broth microdilution assay; format: functional
Staphylococcus aureus = test: Antimicrobial activity against Staphylococcus aureus 209 up to 30 uM after 24 hrs by broth microdilution assay; format: functional
Plasmodium falciparum [3] = test: Antimalarial activity against chloroquine-resistant Plasmodium falciparum Dd2; format: functional; how it was run: as §1
Escherichia coli = test: Antimicrobial activity against Escherichia coli HO141 up to 30 uM after 24 hrs by broth microdilution assay; format: functional
[4] = Cytotoxicity against temperature-sensitive mouse FT210 cells after 48 hrs by WST-8 assay; format: cell-based; conditions: FT210, 48 h; how it was run: as §2
Aspergillus fumigatus = test: Antimicrobial activity against Aspergillus fumigatus Af293 up to 30 uM after 48 hrs by broth microdilution assay; format: functional
HeLa = test: Cytotoxicity against human HeLa cells after 48 hrs by WST-8 assay; format: cell-based

| Compound | IC50 (Plasmodium falciparum [1]) [nM] | Activity (Candida albicans) | IC50 (HL-60) [nM] | IC50 (NRK) [nM] | IC50 (Plasmodium falciparum [2]) [nM] | Activity (Pyricularia oryzae) | Activity (Staphylococcus aureus) | IC50 (Plasmodium falciparum [3]) [nM] | Activity (Escherichia coli) | IC50 [4] [nM] | Activity (Aspergillus fumigatus) | IC50 (HeLa) [nM] |
| --- | --- | --- | --- | --- | --- | --- | --- | --- | --- | --- | --- | --- |
| CCC(=O)N[C@@H]1C(=O)N[C@@H](Cc2ccccc2)C(=O)N[C@H](CC(C)C)C(=O)N[C@@H](C(C)C)C(=O)N2CCC[C@H]2C(=O)N[C@@H](CC(C)C)C(=O)N(C)[C@@H](Cc2ccc(O)cc2)C(=O)N2CCC[C@H]2C(=O)O[C@@H]1C (Propionyl-TF[dL]VPL[NMeY]P; ester 1-C) | 1300 | inactive | > 30000 | > 30000 | 1500 | inactive | inactive | 1600 | inactive | > 30000 | inactive | > 30000 |
| CC(=O)N[C@@H]1C(=O)N[C@@H](Cc2ccccc2)C(=O)N[C@H](CC(C)C)C(=O)N[C@@H](C(C)C)C(=O)N2CCC[C@H]2C(=O)N[C@@H](CC(C)C)C(=O)N(C)[C@@H](Cc2ccc(O)cc2)C(=O)N2CCC[C@H]2C(=O)O[C@@H]1C (Ac-TF[dL]VPL[NMeY]P; ester 1-C) | 830 | inactive | > 30000 | > 30000 | 1500 | inactive | inactive | 1100 | inactive | > 30000 | inactive | > 30000 |
